Tests used:
[1] = biological target: Serine/threonine-protein kinase PAK 2 (Homo sapiens) (UniProt Q13177); assay: Inhibition of PAK2 (unknown origin) at 30 uM by microfluidic mobility shift assay relative to control
Procedure, shortened: (§1)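 Single-point screen at 30 µM test compound across a 24-kinase panel in a microfluidic assay format. ATP was set near each enzyme's Km,[ATP]. […] The pan-AGC inhibitor H-89 served as an internal control on every assay plate.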

[2] = biological target: T1, Serine/threonine-protein kinase Sgk2 (Homo sapiens) (UniProt Q9HBY8); assay: Inhibition of SGK2 (unknown origin) at 30 uM by microfluidic mobility shift assay relative to control
T1 sequence (whole entry): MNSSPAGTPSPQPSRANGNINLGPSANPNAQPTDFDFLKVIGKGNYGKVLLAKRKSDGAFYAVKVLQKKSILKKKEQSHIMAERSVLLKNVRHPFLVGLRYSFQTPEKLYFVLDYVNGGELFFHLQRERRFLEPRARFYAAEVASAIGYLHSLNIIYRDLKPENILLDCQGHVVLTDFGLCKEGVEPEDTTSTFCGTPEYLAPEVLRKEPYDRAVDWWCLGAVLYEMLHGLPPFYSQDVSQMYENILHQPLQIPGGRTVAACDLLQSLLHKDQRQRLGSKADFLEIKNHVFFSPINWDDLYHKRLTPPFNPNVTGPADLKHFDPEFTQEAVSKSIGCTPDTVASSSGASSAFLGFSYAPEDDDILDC
Procedure, shortened: (§2)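 Single-point screen against a 24-kinase panel in a commercial microfluidic assay format. Compounds were tested at 30 µM, with ATP at approximately the Km,[ATP] of each enzyme. H-89 was included on each assay plate as an internal control.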

[3] = biological target: T2, Testis-specific serine/threonine-protein kinase 2 (Homo sapiens) (UniProt Q96PF2); assay: Inhibition of TSSK2 (unknown origin) at 30 uM by microfluidic mobility shift assay relative to control; procedure, shortened: as §2
T2 sequence (whole entry): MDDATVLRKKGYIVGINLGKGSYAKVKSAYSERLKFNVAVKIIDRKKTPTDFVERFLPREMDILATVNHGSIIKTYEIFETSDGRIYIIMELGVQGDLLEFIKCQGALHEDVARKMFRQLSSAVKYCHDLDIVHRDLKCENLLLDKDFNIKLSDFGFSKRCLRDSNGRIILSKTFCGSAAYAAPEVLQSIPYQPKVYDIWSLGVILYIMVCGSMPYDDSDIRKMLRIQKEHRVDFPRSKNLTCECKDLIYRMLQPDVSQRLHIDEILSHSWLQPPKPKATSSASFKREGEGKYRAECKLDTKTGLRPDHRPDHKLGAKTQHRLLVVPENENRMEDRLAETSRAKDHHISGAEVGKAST

[4] = biological target: Mitogen-activated protein kinase 11 (Homo sapiens) (UniProt Q15759); assay: Inhibition of p38beta-2 (unknown origin) at 30 uM by microfluidic mobility shift assay relative to control; procedure, shortened: as §2
Sequence of Mitogen-activated protein kinase 11 (Homo sapiens) (Q15759 whole entry): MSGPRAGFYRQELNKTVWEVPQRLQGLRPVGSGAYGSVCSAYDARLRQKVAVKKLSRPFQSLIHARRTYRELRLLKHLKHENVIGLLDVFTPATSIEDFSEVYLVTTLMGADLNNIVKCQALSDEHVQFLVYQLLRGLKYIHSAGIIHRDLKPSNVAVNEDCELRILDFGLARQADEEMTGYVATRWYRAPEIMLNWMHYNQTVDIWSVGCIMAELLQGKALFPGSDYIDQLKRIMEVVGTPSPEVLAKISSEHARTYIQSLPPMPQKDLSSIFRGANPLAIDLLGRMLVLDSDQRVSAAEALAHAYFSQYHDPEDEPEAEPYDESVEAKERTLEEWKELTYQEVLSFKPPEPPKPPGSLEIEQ

[5] = biological target: T3, Serine/threonine-protein kinase Nek2 (Homo sapiens) (UniProt P51955); assay: Inhibition of NEK2 (unknown origin) at 30 uM by microfluidic mobility shift assay relative to control; procedure, shortened: as §1
T3 sequence (whole entry): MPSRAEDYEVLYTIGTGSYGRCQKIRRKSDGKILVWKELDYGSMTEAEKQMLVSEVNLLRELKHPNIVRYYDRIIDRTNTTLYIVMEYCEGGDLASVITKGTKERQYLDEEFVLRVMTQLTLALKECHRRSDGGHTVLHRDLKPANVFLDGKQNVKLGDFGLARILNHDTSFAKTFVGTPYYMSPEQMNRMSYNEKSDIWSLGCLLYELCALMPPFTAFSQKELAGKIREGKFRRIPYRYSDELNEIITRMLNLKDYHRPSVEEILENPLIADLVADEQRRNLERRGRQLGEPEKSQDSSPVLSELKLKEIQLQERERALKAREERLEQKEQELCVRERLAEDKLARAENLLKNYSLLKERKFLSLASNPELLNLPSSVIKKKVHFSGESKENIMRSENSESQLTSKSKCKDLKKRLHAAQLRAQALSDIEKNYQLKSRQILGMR

Homo sapiens [6] = species: Homo sapiens; assay: Inhibition of DCAMK (unknown origin) at 30 uM by microfluidic mobility shift assay relative to control; procedure, shortened: as §1
Homo sapiens [7] = species: Homo sapiens; assay: Inhibition of c-TAK (unknown origin) at 30 uM by microfluidic mobility shift assay relative to control; procedure, shortened: as §2
[8] = system: Tyrosine-protein kinase ABL1 (Homo sapiens), P00519 [H396P]; assay: Inhibition of ABL H396P mutant (unknown origin) at 30 uM by microfluidic mobility shift assay relative to control; format: protein assay; procedure, shortened: as §1
[9] = biological target: Ribosomal protein S6 kinase alpha-2 (Homo sapiens) (UniProt Q15349); assay: Inhibition of RSK3 (unknown origin) at 30 uM by microfluidic mobility shift assay relative to control; procedure, shortened: as §2
Sequence of Ribosomal protein S6 kinase alpha-2 (Homo sapiens) (Q15349 whole entry): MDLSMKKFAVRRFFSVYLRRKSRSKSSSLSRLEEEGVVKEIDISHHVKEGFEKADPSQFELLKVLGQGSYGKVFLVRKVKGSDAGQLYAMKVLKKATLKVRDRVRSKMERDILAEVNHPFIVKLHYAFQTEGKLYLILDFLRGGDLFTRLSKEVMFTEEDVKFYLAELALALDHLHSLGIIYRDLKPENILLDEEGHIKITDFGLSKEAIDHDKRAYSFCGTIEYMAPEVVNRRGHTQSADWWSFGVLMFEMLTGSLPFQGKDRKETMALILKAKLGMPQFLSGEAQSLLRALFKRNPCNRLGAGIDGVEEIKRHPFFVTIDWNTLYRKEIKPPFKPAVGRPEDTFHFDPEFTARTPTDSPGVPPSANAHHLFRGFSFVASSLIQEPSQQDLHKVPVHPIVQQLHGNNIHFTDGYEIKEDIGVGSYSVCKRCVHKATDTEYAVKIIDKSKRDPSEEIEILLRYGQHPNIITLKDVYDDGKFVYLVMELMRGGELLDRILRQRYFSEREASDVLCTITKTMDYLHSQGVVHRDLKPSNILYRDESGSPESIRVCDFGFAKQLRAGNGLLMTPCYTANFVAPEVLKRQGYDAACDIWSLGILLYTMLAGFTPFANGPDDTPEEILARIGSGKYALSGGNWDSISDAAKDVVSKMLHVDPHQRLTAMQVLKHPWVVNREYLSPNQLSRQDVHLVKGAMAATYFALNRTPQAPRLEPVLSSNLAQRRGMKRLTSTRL

[10] = biological target: Fibroblast growth factor receptor 4 (Homo sapiens) (UniProt P22455); assay: Inhibition of FGFR4 (unknown origin) at 30 uM by microfluidic mobility shift assay relative to control; procedure, shortened: as §1
Sequence of Fibroblast growth factor receptor 4 (Homo sapiens) (P22455 22-802 limits assumed): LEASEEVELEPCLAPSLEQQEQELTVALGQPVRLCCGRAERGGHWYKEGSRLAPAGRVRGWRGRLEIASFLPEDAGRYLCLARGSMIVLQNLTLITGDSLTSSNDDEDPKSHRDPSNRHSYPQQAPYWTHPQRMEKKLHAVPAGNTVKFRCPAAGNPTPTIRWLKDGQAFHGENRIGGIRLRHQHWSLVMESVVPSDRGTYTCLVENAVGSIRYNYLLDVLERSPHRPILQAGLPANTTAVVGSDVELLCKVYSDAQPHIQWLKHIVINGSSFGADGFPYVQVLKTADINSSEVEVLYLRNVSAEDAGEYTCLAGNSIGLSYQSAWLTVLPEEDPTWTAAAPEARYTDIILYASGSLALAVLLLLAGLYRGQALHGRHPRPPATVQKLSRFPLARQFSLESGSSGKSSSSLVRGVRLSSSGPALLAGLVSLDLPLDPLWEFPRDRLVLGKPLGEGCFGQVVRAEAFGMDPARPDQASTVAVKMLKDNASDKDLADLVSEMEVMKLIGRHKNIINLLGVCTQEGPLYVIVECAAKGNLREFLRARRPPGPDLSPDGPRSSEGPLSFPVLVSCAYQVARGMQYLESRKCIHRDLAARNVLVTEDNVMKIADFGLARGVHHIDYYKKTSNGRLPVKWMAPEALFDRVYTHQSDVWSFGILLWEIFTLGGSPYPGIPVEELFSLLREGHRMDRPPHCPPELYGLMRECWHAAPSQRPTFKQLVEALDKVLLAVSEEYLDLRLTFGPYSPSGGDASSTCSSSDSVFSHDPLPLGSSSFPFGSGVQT

[11] = biological target: Calcium/calmodulin-dependent protein kinase type II subunit gamma (Homo sapiens) (UniProt Q13555); assay: Inhibition of CAMK2gamma (unknown origin) at 30 uM by microfluidic mobility shift assay relative to control
Sequence of Calcium/calmodulin-dependent protein kinase type II subunit gamma (Homo sapiens) (Q13555 whole entry, looked up): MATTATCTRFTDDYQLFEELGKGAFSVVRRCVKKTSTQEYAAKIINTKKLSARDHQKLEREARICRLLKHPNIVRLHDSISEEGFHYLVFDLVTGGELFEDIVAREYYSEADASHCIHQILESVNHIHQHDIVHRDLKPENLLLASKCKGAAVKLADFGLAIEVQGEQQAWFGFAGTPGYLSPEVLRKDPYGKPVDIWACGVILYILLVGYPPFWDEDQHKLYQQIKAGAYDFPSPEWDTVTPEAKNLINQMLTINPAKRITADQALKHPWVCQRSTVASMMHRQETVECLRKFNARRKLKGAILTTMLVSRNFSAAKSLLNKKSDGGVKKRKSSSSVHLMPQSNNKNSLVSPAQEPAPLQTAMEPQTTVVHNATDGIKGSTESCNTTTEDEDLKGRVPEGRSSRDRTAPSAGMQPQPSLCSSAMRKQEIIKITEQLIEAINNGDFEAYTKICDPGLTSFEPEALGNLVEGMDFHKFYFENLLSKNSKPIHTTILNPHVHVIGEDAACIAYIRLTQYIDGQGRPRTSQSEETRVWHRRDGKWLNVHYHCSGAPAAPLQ

[12] = biological target: T4, Mitogen-activated protein kinase 12 (Homo sapiens) (UniProt P53778); assay: Inhibition of p38gamma (unknown origin) at 30 uM by microfluidic mobility shift assay relative to control; procedure, shortened: as §2
T4 sequence (whole entry): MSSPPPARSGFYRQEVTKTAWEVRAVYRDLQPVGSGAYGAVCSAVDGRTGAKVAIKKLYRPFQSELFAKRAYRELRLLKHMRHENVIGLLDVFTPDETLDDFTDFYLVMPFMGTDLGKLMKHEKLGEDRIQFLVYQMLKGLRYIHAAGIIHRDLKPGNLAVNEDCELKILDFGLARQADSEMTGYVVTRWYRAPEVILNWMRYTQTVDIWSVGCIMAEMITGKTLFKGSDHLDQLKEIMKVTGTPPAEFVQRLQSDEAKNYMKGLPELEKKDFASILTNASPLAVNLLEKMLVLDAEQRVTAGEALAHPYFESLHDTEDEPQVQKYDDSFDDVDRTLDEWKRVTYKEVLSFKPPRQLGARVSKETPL

Sequence of Serine/threonine-protein kinase PAK 2 (Homo sapiens) (Q13177 whole entry): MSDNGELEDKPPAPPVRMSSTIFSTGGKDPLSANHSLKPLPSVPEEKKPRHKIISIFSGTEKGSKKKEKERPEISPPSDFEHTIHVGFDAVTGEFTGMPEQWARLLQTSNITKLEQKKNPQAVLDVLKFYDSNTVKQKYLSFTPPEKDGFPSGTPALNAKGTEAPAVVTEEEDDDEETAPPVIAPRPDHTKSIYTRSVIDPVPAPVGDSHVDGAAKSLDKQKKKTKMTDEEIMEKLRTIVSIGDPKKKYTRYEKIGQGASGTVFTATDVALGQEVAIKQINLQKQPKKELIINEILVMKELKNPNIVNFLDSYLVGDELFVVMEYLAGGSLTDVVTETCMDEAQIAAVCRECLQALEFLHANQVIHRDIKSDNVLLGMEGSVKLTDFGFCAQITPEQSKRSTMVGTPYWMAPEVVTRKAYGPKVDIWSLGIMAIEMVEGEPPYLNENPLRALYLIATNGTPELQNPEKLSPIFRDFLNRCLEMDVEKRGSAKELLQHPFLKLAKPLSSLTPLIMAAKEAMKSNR

inhibition [1]	inhibition [2]	inhibition [3]	inhibition [4]	inhibition [5]	inhibition (Homo sapiens [6])	inhibition (Homo sapiens [7])	inhibition [8]	inhibition [9]	inhibition [10]	inhibition [11]	inhibition [12]	SMILES
20%	47%	25%	4%	14%	17%	47%	42%	81%	4%	18%	6%	c1ccc(C2CCNC3(CCN(c4ncnc5[nH]cnc45)CC3)C2)cc1 (racemic)
13%	17%	7%	3%	7%	13%	21%	28%	57%	7%	17%	3%	c1ccc(CC2CCC3(CCN(c4ncnc5[nH]cnc45)CC3)NC2)cc1 (racemic)
19%	59%	32%	8%	11%	20%	55%	15%	91%	0%	17%	11%	c1ccc(CC2CCNC3(CCN(c4ncnc5[nH]cnc45)CC3)C2)cc1 (racemic)
